Reference: ChEMBL document CHEMBL1158511, “Tricyclic dihydroquinazolinones as novel 5-HT2C selective and orally efficacious anti-obesity agents” (Bioorg Med Chem Lett, 2010)

Experiments:
[1] = target: T1, 5-hydroxytryptamine receptor 2A (Homo sapiens, UniProt P28223); test: Agonist activity at human recombinant 5HT2A receptor expressed in HEK293E cells by FLIPR assay; assay type: functional, cell-based
Summary of the method: (§1)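 Calcium mobilization measured by FLIPR in HEK293E cells expressing human 5-HT2A, 5-HT2B or 5-HT2C receptor. Values are means of ≥2 independent 12-point dose-response curves (n ≥4 where SD is given). mCPP is the positive control.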

[2] = target: T1, 5-hydroxytryptamine receptor 2A; test: Displacement of [125I]DOI from human recombinant 5HT2A receptor expressed in HEK293E cells; assay type: cell-based
Summary of the method: (§2)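 Radioligand binding with [125I]DOI at the human 5-HT2C or 5-HT2A receptor. Ki is the mean of ≥2 independent 12-point dose-response curves (n ≥4 where SD is given).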

[3] = target: T1, 5-hydroxytryptamine receptor 2A; test: Intrinsic activity at human recombinant 5HT2A receptor expressed in HEK293E cells by FLIPR assay at 3 uM relative to control; assay type: cell-based
Summary of the method: (§3)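 FLIPR calcium mobilization in HEK293E cells expressing the human receptor. Intrinsic activity is expressed relative to activation by 3 µM serotonin, defined as 1.0. Values are means of ≥2 independent 12-point dose-response curves.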

[4] = target: T2, 5-hydroxytryptamine receptor 2C (Homo sapiens, UniProt P28335); test: Displacement of [125I]DOI from human recombinant 5HT2C receptor expressed in HEK293E cells; assay type: cell-based; summary of the method: as §2
T2 sequence (P28335 whole entry): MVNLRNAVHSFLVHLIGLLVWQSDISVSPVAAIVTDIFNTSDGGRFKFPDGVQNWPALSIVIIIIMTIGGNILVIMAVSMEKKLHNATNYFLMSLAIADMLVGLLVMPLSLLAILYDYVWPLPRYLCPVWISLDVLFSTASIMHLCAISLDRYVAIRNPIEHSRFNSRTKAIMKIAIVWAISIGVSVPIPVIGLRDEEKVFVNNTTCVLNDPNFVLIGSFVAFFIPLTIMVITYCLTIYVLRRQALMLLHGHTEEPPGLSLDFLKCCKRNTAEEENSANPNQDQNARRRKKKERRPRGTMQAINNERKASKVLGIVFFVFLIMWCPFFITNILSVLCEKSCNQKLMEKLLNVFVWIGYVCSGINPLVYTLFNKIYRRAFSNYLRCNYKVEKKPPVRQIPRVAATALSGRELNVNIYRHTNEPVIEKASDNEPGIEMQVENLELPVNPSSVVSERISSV

[5] = target: T3, 5-hydroxytryptamine receptor 2B (Homo sapiens, UniProt P41595); test: Displacement of [3H]LSD from human recombinant 5HT2B receptor expressed in HEK293E cells
T3 sequence (P41595 whole entry): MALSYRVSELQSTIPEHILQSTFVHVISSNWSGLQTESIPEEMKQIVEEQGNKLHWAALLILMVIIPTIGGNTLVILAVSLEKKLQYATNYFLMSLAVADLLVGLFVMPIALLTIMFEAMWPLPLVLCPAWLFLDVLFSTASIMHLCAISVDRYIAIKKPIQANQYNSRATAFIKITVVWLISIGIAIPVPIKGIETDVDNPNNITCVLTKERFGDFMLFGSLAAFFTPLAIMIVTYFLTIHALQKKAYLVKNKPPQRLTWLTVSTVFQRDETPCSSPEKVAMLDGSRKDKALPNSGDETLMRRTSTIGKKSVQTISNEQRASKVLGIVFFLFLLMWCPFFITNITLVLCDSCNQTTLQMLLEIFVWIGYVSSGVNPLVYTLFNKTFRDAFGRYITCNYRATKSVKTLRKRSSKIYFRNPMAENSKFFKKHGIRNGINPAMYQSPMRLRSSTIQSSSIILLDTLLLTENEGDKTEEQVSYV

[6] = target: T2, 5-hydroxytryptamine receptor 2C; test: Agonist activity at human recombinant 5HT2C receptor expressed in HEK293E cells by FLIPR assay; assay type: functional, cell-based; summary of the method: as §1
[7] = target: T4, 5-hydroxytryptamine receptor 2C (Homo sapiens) (UniProt P28335); test: Intrinsic activity at human recombinant 5HT2C receptor at 3 uM expressed in HEK293E cells by FLIPR assay relative to control; assay type: cell-based; summary of the method: as §3
T4 sequence (whole entry): T2 sequence (P28335 whole entry)

[8] = target: T3, 5-hydroxytryptamine receptor 2B; test: Intrinsic activity at human recombinant 5HT2B receptor expressed in HEK293E cells by FLIPR assay at 3 uM relative to control; assay type: cell-based; summary of the method: as §3
[9] = target: T3, 5-hydroxytryptamine receptor 2B; test: Agonist activity at human recombinant 5HT2B receptor expressed in HEK293E cells by FLIPR assay; assay type: functional, cell-based; summary of the method: as §1
[10] = target: 5-hydroxytryptamine receptor 2B (Rattus norvegicus) (UniProt P30994); test: Intrinsic activity at 5HT2B receptor in rat fundus at 10 uM relative to control
Chain of 5-hydroxytryptamine receptor 2B (Rattus norvegicus) (P30994 whole entry, looked up): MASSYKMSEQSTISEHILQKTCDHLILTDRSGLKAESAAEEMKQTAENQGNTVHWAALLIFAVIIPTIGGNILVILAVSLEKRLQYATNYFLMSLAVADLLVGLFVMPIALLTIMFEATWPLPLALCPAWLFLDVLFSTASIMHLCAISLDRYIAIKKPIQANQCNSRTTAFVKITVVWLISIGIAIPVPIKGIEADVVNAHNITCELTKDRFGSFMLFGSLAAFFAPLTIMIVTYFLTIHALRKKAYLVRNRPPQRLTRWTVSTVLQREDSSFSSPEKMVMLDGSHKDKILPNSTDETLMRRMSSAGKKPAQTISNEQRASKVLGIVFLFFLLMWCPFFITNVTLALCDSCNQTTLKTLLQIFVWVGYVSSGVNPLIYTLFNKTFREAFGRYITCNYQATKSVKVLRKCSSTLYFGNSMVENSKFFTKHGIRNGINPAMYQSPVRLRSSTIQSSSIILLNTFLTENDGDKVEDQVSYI

Rattus norvegicus [11] = species on record: Rattus norvegicus; test: Antiobesity activity in Sprague-Dawley rat assessed as reduction of food intake after 20 hrs; assay type: functional, organism-based
Rattus norvegicus [12] = test: Antiobesity activity in Sprague-Dawley rat assessed as reduction of caloric intake at 30 mg/kg, po after 4 days; assay type: functional; design: scale not given: the % may be the effect or the level left
Summary of the method: (§4)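 Male Sprague–Dawley rats, about 240 g (n = 8), were dosed orally once daily for 4 days with compound or vehicle (14% propylene glycol, 1% tween, 85% water, v/v/v). Body weight, food and water intake were measured daily and compared with vehicle.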

[13] = Tmax in Sprague-Dawley rat at 10 mg/kg, po; assay type: ADME, organism-based; design: dose 10 mg/kg, route oral; settings: in vivo
Summary of the method: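 Male Sprague–Dawley rats were dosed po only at 1 or 10 mpk. Values are means of 2 animals. AUC was collected over 4 h. Plasma and total brain levels were taken at 4 h post dose.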

[14] = Plasma concentration in Sprague-Dawley rat at 10 mg/kg, po after 8 hrs; assay type: ADME, organism-based; design: dose 10 mg/kg, route oral
Summary of the method: (§5)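 Male Sprague–Dawley rats given a single oral dose, 2 animals per value. AUC is taken over 0–8 h. Plasma and total brain levels are measured at 8 h post dose.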

Rattus norvegicus [15] = test: Antiobesity activity in Sprague-Dawley rat assessed as reduction of food intake at 10 mg/kg, po after 20 hrs; assay type: functional; design: scale not given: the % may be the effect or the level left
[16] = AUC in Sprague-Dawley rat at 10 mg/kg, po after 8 hrs; assay type: ADME, organism-based; design: time < 8 hr, dose 10 mg/kg, route oral; settings: plasma; summary of the method: as §5
Rattus norvegicus [17] = test: Antiobesity activity in Sprague-Dawley rat assessed as reduction of body weight at 30 mg/kg, po after 4 days; assay type: functional; design: scale not given: the % may be the effect or the level left; summary of the method: as §4
Rattus norvegicus [18] = test: Antiobesity activity in Sprague-Dawley rat assessed as reduction of food intake at 30 mg/kg, po after 20 hrs; assay type: functional; design: scale not given: the % may be the effect or the level left
Summary of the method: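 Male Sprague–Dawley rats (n = 6) are dosed orally 60 min before dark-cycle onset. Vehicle is 14% propylene glycol, 1% tween, 85% water (v/v/v). Food pellet consumption over 20 h is compared with vehicle-treated animals as percent reduction. Water intake and locomotor activity are recorded at the same time.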

Brain = test: Drug level in Sprague-Dawley rat brain at 10 mg/kg, po after 8 hrs; assay type: ADME, organism-based; design: dose 10 mg/kg, route oral; settings: in vivo; summary of the method: as §5

T1 sequence (P28223 whole entry): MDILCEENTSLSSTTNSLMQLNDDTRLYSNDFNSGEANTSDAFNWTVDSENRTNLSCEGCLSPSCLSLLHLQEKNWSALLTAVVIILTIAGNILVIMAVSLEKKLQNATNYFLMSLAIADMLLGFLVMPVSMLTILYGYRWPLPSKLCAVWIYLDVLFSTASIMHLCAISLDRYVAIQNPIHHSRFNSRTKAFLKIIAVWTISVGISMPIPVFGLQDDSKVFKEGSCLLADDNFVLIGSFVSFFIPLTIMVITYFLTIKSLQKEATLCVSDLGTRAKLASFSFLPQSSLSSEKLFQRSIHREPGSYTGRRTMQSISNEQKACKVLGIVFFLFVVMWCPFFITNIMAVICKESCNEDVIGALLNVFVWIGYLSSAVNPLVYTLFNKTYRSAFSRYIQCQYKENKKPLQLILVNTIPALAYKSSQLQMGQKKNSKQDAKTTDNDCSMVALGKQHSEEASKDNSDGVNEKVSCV

Cc1cccc2c1N1CCNCC1NC2=O (configuration not stated)
EC50 [1]: > 10000 nM | Ki [2]: > 10000 nM | Intrinsic activity [3]: 0 | Ki [4]: 6150 nM | Ki [5]: 2390 nM | EC50 [6]: 4200 nM | Intrinsic activity [7]: 0.4

Cc1cccc2c1C(=O)NC1CCNCCN21 (configuration not stated)
Intrinsic activity [8]: 0.44 | EC50 [1]: 70 nM | Ki [2]: 141 nM | Intrinsic activity [3]: 1 | Ki [4]: 2.9 nM | Ki [5]: 10 nM | EC50 [9]: 61 nM | EC50 [6]: 2 nM | Intrinsic activity [10]: 0.2 | Intrinsic activity [7]: 1

O=C1NC2CNCCN2c2c(Cl)cccc21 (configuration not stated)
Ki [2]: > 10000 nM | Ki [4]: > 10000 nM | Ki [5]: > 10000 nM | EC50 [6]: > 10000 nM | Intrinsic activity [7]: 0

O=C1NC2CNCCN2c2cccc(Cl)c21 (configuration not stated)
Intrinsic activity [8]: 0 | EC50 [1]: > 10000 nM | Ki [2]: 334 nM | Intrinsic activity [3]: 0 | Ki [4]: 223 nM | Ki [5]: 18 nM | EC50 [9]: > 10000 nM | EC50 [6]: 43 nM | Intrinsic activity [7]: 0.8

Clc1cccc(N2CCNCC2)c1
Intrinsic activity [8]: 0.4 | Intrinsic activity [3]: 0.3 | Intrinsic activity [7]: 1

O=C1NC2CNCCCN2c2cccc(Cl)c21 (racemic)
Ki [2]: 13600 nM | Ki [4]: 1550 nM | Ki [5]: 734 nM

O=C1NC2CNCCN2c2ccccc21 (single isomer, unassigned)
Ki [2]: 1980 nM | Ki [4]: 1940 nM | Ki [5]: 137 nM | EC50 [6]: 137 nM | Intrinsic activity [7]: 0.96

Cc1ccc2c(c1)C(=O)NC1CNCCN21 (single isomer, unassigned)
Intrinsic activity [8]: 0 | EC50 [1]: > 705 nM | Ki [2]: 1220 nM | Intrinsic activity [3]: 0.34 | Ki [4]: 998 nM | Ki [5]: 61 nM | EC50 [9]: > 10000 nM | EC50 [6]: 133 nM | Intrinsic activity [7]: 1

Cc1ccc2c(c1)N1CCNCC1NC2=O (single isomer, unassigned)
Intrinsic activity [8]: 0 | EC50 [1]: > 1000 nM | Ki [2]: 600 nM | Intrinsic activity [3]: 0.26 | Ki [4]: 479 nM | Ki [5]: 280 nM | EC50 [9]: > 10000 nM | EC50 [6]: 34 nM | Intrinsic activity [7]: 1

O=C1NC2CNCCN2c2cccc(C(F)(F)F)c21 (single isomer, unassigned)
Ki [2]: 184 nM | Ki [4]: 153 nM | Ki [5]: 13 nM | EC50 [9]: > 10000 nM | EC50 [6]: 92 nM | Intrinsic activity [7]: 0.93

O=C1NC2CNCCN2c2ccc(Cl)cc21 (single isomer, unassigned)
Ki [2]: 397 nM | Ki [4]: 757 nM | Ki [5]: 72 nM | EC50 [6]: 110 nM | Intrinsic activity [7]: 0.97

O=C1NC2CCNCCN2c2cccc(Cl)c21 (single isomer, unassigned)
Intrinsic activity [8]: 0.5 | EC50 [1]: 130 nM | Ki [2]: 168 nM | Intrinsic activity [3]: 0.8 | Ki [4]: 9 nM | Ki [5]: 23 nM | EC50 [9]: 46 nM | EC50 [6]: 1.8 nM | Intrinsic activity [7]: 1

O=C1NC2CCNCCN2c2ccccc21 (single isomer, unassigned)
Intrinsic activity [8]: 0.6 | EC50 [1]: 248 nM | Ki [2]: 269 nM | Intrinsic activity [3]: 1 | Ki [4]: 49 nM | Ki [5]: 67 nM | EC50 [9]: 101 nM | EC50 [6]: 16 nM | Intrinsic activity [7]: 0.8

Cc1cccc2c1C(=O)NC1CNCCN21 (single isomer, unassigned; (+))
Intrinsic activity [8]: 0 | Activity (Rattus norvegicus [11]): Dose-dependent effect | Intrinsic activity [3]: 0 | Intrinsic activity [7]: 1

Cc1ccc2c(c1)N1CCNCCC1NC2=O (stereo in doubt; (+)-3c) [listing 1 of 2 here]
EC50 [1]: 952 nM | Activity (Rattus norvegicus [12]): 19% | Ki [2]: 364 nM | Tmax [13]: 1.5 h | concentration at 8 h [14]: 714 nM | Ki [4]: 6.5 nM | Ki [5]: 41 nM | Activity (Rattus norvegicus [15]): 18% | EC50 [9]: > 10000 nM | EC50 [6]: 6.6 nM | AUC at 8 h [16]: 9.24 µM·h | Activity (Rattus norvegicus [17]): 2.7% | Activity (Rattus norvegicus [18]): 25% | Drug uptake (Brain): 108 nmol/kg

Cc1ccc2c(c1)N1CCNCCC1NC2=O (stereo in doubt; (+)-3c) [listing 2 of 2 here]
Intrinsic activity [8]: 0 | Intrinsic activity [3]: 0.28 | Intrinsic activity [7]: 1.1

Cc1cccc2c1C(=O)NC1CNCCN21 (stereo in doubt; (-)-2a) [listing 1 of 2 here]
Ki [2]: 4480 nM | Ki [4]: 2080 nM | Ki [5]: 206 nM | EC50 [6]: 989 nM

Cc1cccc2c1C(=O)NC1CNCCN21 (stereo in doubt; (-)-2a) [listing 2 of 2 here]
Intrinsic activity [7]: 0.9

Cc1ccc2c(c1)N1CCNCCC1NC2=O (stereo in doubt; (-)-3c) [listing 1 of 2 here]
EC50 [1]: > 10000 nM | Ki [2]: 454 nM | Ki [4]: 60 nM | Ki [5]: 51 nM | EC50 [6]: 92 nM

Cc1ccc2c(c1)N1CCNCCC1NC2=O (stereo in doubt; (-)-3c) [listing 2 of 2 here]
Intrinsic activity [3]: 0.11 | Intrinsic activity [7]: 0.66
